Experimental data published in ChEMBL document CHEMBL1759961, “Alkyl piperidine and piperazine hydroxamic acids as HDAC inhibitors” (Bioorg Med Chem Lett, 2011).
pIC50: −log10 of the molar value.

Assays:
[1] = biological target: T1, Histone deacetylase (Homo sapiens) (UniProt Q13547+O15379+Q9UBN7+Q92769+Q9UQL6+Q8WUI4+Q9BY41+Q96DB2+P56524+Q9UKV0+Q969S8); test: Inhibition of HDAC in human HeLa cells at 50 uM by fluorescent activity assay; type: cell-based
Procedure, shortened: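 HDAC activity was measured with a commercial fluorescent kit using Fluor de Lys substrate plus developer. Compounds were dissolved in DMSO and stored at -80 °C. Fluorophore release was read at excitation 335 nm and emission 460 nm. All experiments were run in triplicate.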

[2] = biological target: T1, Histone deacetylase (Homo sapiens); details: HeLa, at 10 µM
[3] = biological target: T1, Histone deacetylase (Homo sapiens); details: HeLa, at 0.1 µM
[4] = biological target: T1, Histone deacetylase (Homo sapiens); details: HeLa, at 1 µM
Histone deacetylase = test: Inhibition of HDAC in human HeLa cells by fluorescent activity assay; type: cell-based
HCT-116 = test: Antiproliferative activity against human HCT116 cells after 5 days by Alamar blue assay; type: functional, cell-based; details: HCT-116, 120 h

Row | SMILES | inhibition [1] [%] | inhibition [2] [%] | inhibition [3] [%] | inhibition [4] [%] | IC50 (Histone deacetylase) [µM] | pIC50 (HCT-116)
1 | O=C(CN1CCN(C(=O)Cc2ccccc2)CC1)NO | 19 | 6 | – | – | – | –
2 | O=C(CCN1CCN(C(=O)Cc2ccccc2)CC1)NO | 2 | 0 | – | – | – | –
3 | O=C(CCCCCC1CCN(C(=O)NCc2ccccc2)CC1)NO | – | – | 20 | 62 | – | –
4 | O=C(CCCN1CCN(C(=O)Cc2ccccc2)CC1)NO | 52 | 28 | – | – | – | –
5 | O=C(CCCC1CCN(C(=O)NCc2ccccc2)CC1)NO | – | 86 | 59 | 69 | 0.09 | 6.52
6 | O=C(CCCC1CCN(C(=O)Cc2ccccc2)CC1)NO | 85 | 80 | 36 | 72 | 0.26 | 5.29
7 | O=C(CC1CCN(S(=O)(=O)c2ccccc2)CC1)NO | 68 | 41 | – | – | – | –
8 | O=C(CCCCC1CCN(S(=O)(=O)c2ccccc2)CC1)NO | – | – | 13 | 45 | – | –
9 | O=C(CCCCC1CCN(C(=O)NCc2ccccc2)CC1)NO | – | – | 18 | 49 | – | –
10 | O=C(CCCN1CCN(S(=O)(=O)Cc2ccccc2)CC1)NO | 19 | < 10 | – | – | – | –
11 | O=C(CCC1CCN(S(=O)(=O)Cc2ccccc2)CC1)NO | – | – | 8 | 33 | – | –
12 | O=C(CCCC1CCN(S(=O)(=O)c2ccccc2)CC1)NO | – | – | – | – | 0.54 | 5.57
13 | O=C(CC1CCN(C(=O)Cc2ccccc2)CC1)NO | 61 | 39 | – | – | – | –
14 | O=C(CCCCN1CCN(C(=O)Cc2ccccc2)CC1)NO | – | – | 19 | 40 | – | –
15 | O=C(CN1CCN(S(=O)(=O)Cc2ccccc2)CC1)NO | 51 | 16 | – | – | – | –
16 | O=C(CCCCN1CCN(S(=O)(=O)Cc2ccccc2)CC1)NO | – | – | 4 | 9 | – | –
17 | O=C(CCC1CCN(C(=O)c2ccccc2)CC1)NO | – | – | 11 | 30 | – | –
18 | O=C(CCCCN1CCN(S(=O)(=O)c2ccccc2)CC1)NO | – | – | 9 | 12 | – | –
19 | O=C(CC1CCN(C(=O)c2ccccc2)CC1)NO | 41 | 7 | – | – | – | –
20 | O=C(NO)C1CCN(S(=O)(=O)Cc2ccccc2)CC1 | 33 | 1 | – | – | – | –
21 | O=C(NO)C1CCN(C(=O)c2ccccc2)CC1 | 16 | 0 | – | – | – | –

More lines, now with the values ahead:

Row | inhibition [1] [%] | inhibition [2] [%] | inhibition [3] [%] | inhibition [4] [%] | IC50 (Histone deacetylase) [µM] | pIC50 (HCT-116) | SMILES
22 | – | – | 3 | 3 | – | – | O=C(CCN1CCN(C(=O)c2ccccc2)CC1)NO
23 | – | – | 9 | 33 | – | – | O=C(CCC1CCN(S(=O)(=O)c2ccccc2)CC1)NO
24 | – | – | 3 | 9 | – | – | O=C(CCCCN1CCN(C(=O)c2ccccc2)CC1)NO
25 | – | – | 12 | 44 | – | – | O=C(CCCCC1CCN(C(=O)c2ccccc2)CC1)NO
26 | 77 | – | 12 | – | 0.84 | 5.49 | O=C(CCCC1CCN(S(=O)(=O)Cc2ccccc2)CC1)NO
27 | 77 | 69 | 11 | – | 1.39 | 4.76 | O=C(CCCC1CCN(C(=O)c2ccccc2)CC1)NO
28 | 50 | 29 | – | – | – | – | O=C(NO)C1CCN(S(=O)(=O)c2ccccc2)CC1
29 | 44 | 14 | – | – | – | – | O=C(CCN1CCN(S(=O)(=O)c2ccccc2)CC1)NO
30 | 50 | 30 | – | – | – | – | O=C(CCCN1CCN(S(=O)(=O)c2ccccc2)CC1)NO
31 | 10 | 3 | – | – | – | – | O=C(CN1CCN(S(=O)(=O)c2ccccc2)CC1)NO
32 | 38 | 1 | – | – | – | – | O=C(CCN1CCN(S(=O)(=O)Cc2ccccc2)CC1)NO
33 | 65 | 33 | – | – | – | – | O=C(NO)C1CCN(C(=O)Cc2ccccc2)CC1
34 | – | – | 16 | 54 | – | – | O=C(CCCCCC1CCN(C(=O)Nc2ccccc2)CC1)NO
35 | – | – | 11 | 54 | – | – | O=C(CCCCC1CCN(C(=O)Cc2ccccc2)CC1)NO
36 | – | – | 2 | 24 | – | – | O=C(CCC1CCN(C(=O)Cc2ccccc2)CC1)NO
37 | 22 | 21 | – | – | – | – | O=C(CC1CCN(S(=O)(=O)Cc2ccccc2)CC1)NO
38 | – | 86 | 53 | 81 | 0.1 | 6.15 | O=C(CCCC1CCN(C(=O)Nc2ccccc2)CC1)NO
39 | 30 | 13 | – | – | – | – | O=C(CCCN1CCN(C(=O)c2ccccc2)CC1)NO
40 | – | – | 23 | 63 | – | – | O=C(CCCCC1CCN(C(=O)Nc2ccccc2)CC1)NO
